Shown are actives, neighbours in structure and some others; about 3% of the full set was active somewhere.
B2AR ag: agonists of human beta-2 adrenergic receptor inducing internalization. hit rate 0.43% among 340,000. AID 504454. response, % (concentration not given with the values). Am2.2-beta2AR cells, FAP receptor internalization, flow cytometry;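 active means response above a set limit, near 3 SD of response in nonfluorescent compounds, cut at about 42% in these data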
Target sequence (P07550 whole entry, looked up): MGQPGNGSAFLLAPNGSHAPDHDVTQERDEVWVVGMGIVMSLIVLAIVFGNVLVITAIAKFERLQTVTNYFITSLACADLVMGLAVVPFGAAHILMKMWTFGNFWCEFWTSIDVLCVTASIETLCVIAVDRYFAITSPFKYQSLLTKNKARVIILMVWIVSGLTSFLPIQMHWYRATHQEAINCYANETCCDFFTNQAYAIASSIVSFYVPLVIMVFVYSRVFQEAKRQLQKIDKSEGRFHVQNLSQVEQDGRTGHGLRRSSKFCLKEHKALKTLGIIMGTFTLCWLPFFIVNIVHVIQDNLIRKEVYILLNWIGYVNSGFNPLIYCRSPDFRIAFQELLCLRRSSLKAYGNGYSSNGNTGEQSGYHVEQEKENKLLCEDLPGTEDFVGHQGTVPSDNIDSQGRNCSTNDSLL
ABHD5-PLIN5 inh: blocks binding of human ABHD5 to perilipin-5. Q00G26+Q8WTS1. Split G. princeps luciferase complementation, luminescence, 4 h. inhibition, % at 4 µM. hit rate 0.78% among 360,000. AID 602281;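 active means inhibition above the mean inhibition across every tested compound plus 3 SD, cut at about 22% in these data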;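 further: 0% = DMSO only wells and the 100% control is not disclosed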
MC4R antag cAMP: human MC4R antagonism in cAMP assay | inhibition, % at 6.5 µM | P32245 | MC4R-expressing cells, MTII-stimulated cAMP, LANCE TR-FRET | hit rate 0.48% among 360,000 | AID 540295;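 active means inhibition above its plate's cutoff, the mean of tested wells on that plate plus 3 SD, cut at about 29% in these data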;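 further: 0% = Melanotan II alone and 100% = Melanotan II plus saturating MCL0020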
Target sequence (P32245 whole entry, looked up): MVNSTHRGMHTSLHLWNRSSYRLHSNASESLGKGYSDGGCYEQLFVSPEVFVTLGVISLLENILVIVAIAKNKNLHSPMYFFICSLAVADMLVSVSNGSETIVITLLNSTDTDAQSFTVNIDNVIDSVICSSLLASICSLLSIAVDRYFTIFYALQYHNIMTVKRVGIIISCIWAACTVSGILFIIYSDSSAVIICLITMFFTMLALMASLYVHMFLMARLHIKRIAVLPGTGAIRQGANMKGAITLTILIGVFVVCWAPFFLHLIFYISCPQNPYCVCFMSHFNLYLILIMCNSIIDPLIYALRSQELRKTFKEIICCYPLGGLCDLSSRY
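System: U2OS-MC4R stable cell line; Technique: Eu-cAMP/anti-cAMP TR-FRET, emission 671 nm; Repeats: single well per compound; Also added: Melanotan II; Dosing: one concentration, 6.5 µM nominal; Schedule: 30-min compound, 1-h challenge, 1-h detection, room temperature.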
PfG6PD inh: PfG6PD (Plasmodium falciparum) enzyme inhibition; PfGluPho enzyme, NADPH resazurin-diaphorase fluorescence; inhibition, % at 20 µM; hit rate 0.78% among 350,000; AID 504690;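 active means inhibition reaching at least a set limit at 20 µM in the primary screen, cut at about 59% in these data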;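 further: 0% = DMSO wells with substrate and 100% = DMSO wells lacking glucose-6-phosphate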
MC4R ag barr: activates human MC4R beta-arrestin recruitment; U2OS MC4R beta-arrestin complementation, luminescence; percent of melanotan II response, DMSO zero; hit rate 0.98% among 360,000; P32245; activation, % at 8.9 µM; AID 540308;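 active means activation above a per-plate cutoff, the mean activation of sample wells on that plate plus 3 SD, cut at about 8% in these data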
ABHD5-PLIN5 conf: confirmation of human ABHD5-PLIN5 interaction inhibitors; shares compounds with ABHD5-PLIN5 inh; biochemical ABHD5-PLIN5 interaction, luminescence; inhibition, % at 4 µM; hit rate 67% among 2,200; AID 651612; in the data active means inhibition above about 23%;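 further: 0% = DMSO vehicle wells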
HNF4 split-luc: counter-screen for ABHD5-PLIN5 inhibitors: HNF4 split-luciferase; inhibition, % at 4 µM; shares compounds with ABHD5-PLIN5 inh; hit rate 77% among 2,200; HNF4 dimerization, luminescence, biochemical;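 active means mean inhibition across replicate wells exceeding the computed hit threshold, cut at about 13% in these data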;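 further: light from luciferase halves that rejoin when HNF4 fusion proteins dimerize; 0% = DMSO only wells and the 100% control is not given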
* = called active by the depositor; . = no result given.

SMILES | B2AR ag | ABHD5-PLIN5 inh | MC4R antag cAMP | PfG6PD inh | MC4R ag barr | ABHD5-PLIN5 conf | HNF4 split-luc
CN1C/C(=C\c2ccc(N3CCOCC3)cc2)C(=O)/C(=C/c2ccc(N3CCOCC3)cc2)C1 | 14.4 | 29.8* | -7.3 | 6.7 | -2.8 | 53.2* | 42.0*
O=c1[nH]c(Sc2ccc([N+](=O)[O-])cc2[N+](=O)[O-])nc2ccccc12 | 4.1 | 40.5* | 5.9 | 16.9 | -2.6 | 40.6* | 33.5*
C=C(CN(C)C)C(=O)c1ccc(OC2OC(COC(C)=O)C(OC(C)=O)C(OC(C)=O)C2OC(C)=O)cc1 (configuration not stated) | 25.3 | 39.2* | -27.4 | 48.8 | -1.2 | 99.2* | 106.3*
CN(C)S(=O)(=O)c1cccc(NC(=O)COc2ccc(S(=O)(=O)N3CCOCC3)cc2Cl)c1 | 14.3 | 1.0 | 5.3 | 1.2 | -2.4 | . | .
COc1ccc(N2CCN(c3ccc(NC(=O)c4ccc5c(c4)OCO5)cc3C#N)CC2)cc1 | 5.0 | -0.8 | 16.8 | -4.7 | 0.3 | . | .
O=C(O)c1cccc(-c2ccc3c(c2)OCO3)c1 | -0.2 | 88.3* | 3.1 | -4.9 | 0.3 | 2.5 | 3.5
CN1C/C(=C/c2ccsc2)C(=O)/C(=C/c2ccsc2)C1 | 7.5 | 56.1* | 18.7 | 12.3 | -2.2 | 78.5* | 65.6*
C/C(=N\NC(=O)c1nnn(-c2nonc2N)c1CN(C)c1ccccc1)c1ccccc1O | 0.8 | 3.4 | -0.8 | 19.0 | -0.4 | . | .
Cc1ccc(S(=O)(=O)/N=C2\C=C(NS(=O)(=O)c3ccccc3)C(=O)c3ccccc32)c(C)c1 | 5.0 | -4.9 | -0.2 | 5.9 | 0.4 | . | .
COc1ccc(OC)c(C(c2c(O)nc(SC)[nH]c2=O)c2c(O)nc(SC)[nH]c2=O)c1 | 3.4 | 26.0* | -1.0 | -12.4 | 0.3 | 51.5* | 48.6*
CSc1nc(=O)[nH]nc1Sc1ccccc1 | . | 32.6* | 13.7 | 2.0 | -3.9 | 48.0* | 52.9*
Cc1ncc(N=Nc2ccccc2Cl)c(-c2ccccc2)n1 | -0.7 | 5.3 | 15.6 | 0.2 | -0.2 | . | .
Clc1ccccc1CSc1nnc(-c2cccnc2)n1Cc1ccco1 | -5.3 | 30.5* | -6.4 | -0.8 | -0.2 | 9.0 | 12.5*
Cc1cc2ncc(C(=O)Nc3ccsc3C(=O)O)c(C)n2n1 | 1.4 | 2.2 | 0.4 | 5.0 | -1.9 | . | .
Cc1ccccc1N1C(=O)CC(c2c[nH]c3ccccc23)C1=O (configuration not stated) | 4.4 | 2.2 | 13.0 | 10.4 | -3.3 | . | .
O=S(=O)(Nc1ccc2c(c1)OCCO2)c1c(F)cccc1F | -9.3 | -4.2 | -0.3 | 10.2 | -3.1 | . | .
O=C(Nc1ccc2c(c1)OCO2)c1c[nH]c(=O)n(-c2ccc(F)cc2)c1=O | 7.6 | -2.0 | -6.0 | 17.0 | -1.6 | . | .
COC(=O)C[C@H]1CC[C@H](NC(=O)c2ccc(F)cc2)[C@@H](CO)O1 | . | -1.3 | . | . | . | . | .
Fc1ccc(Oc2nc(-c3ccccc3)nnc2C(F)(F)F)cc1 | 5.6 | 1.2 | 11.6 | -8.4 | -0.7 | . | .
CC1=NN(C(=O)c2ccc(Cn3nc(C)cc3C)o2)C(O)(C(F)(F)F)C1 (configuration not stated) | -0.4 | 58.3* | 4.1 | -10.2 | -2.1 | 5.5 | -2.0
CC(NC(=O)/C(C#N)=C/c1ccc(C(=O)O)cc1)c1ccccc1 (configuration not stated) | -0.6 | 23.9* | 24.1 | -14.2 | 2.4 | 46.9* | 30.3*
COc1cc(/C=N/n2c(C3CCCCC3)n[nH]c2=S)ccc1O | 14.2 | 0.5 | 12.7 | 22.2 | -0.6 | . | .
CC1CCN(S(=O)(=O)c2cn(CC(=O)Nc3ccc(C#N)cc3)cn2)CC1 | -1.6 | 4.6 | 12.3 | 7.1 | -0.9 | . | .
COCc1ccc(C(=O)N2CCCC(C(=O)c3cc(F)ccc3F)C2)s1 (configuration not stated) | 5.3 | 3.0 | 1.8 | -4.6 | -2.2 | . | .
CNC(=O)C1CCC(=O)N1Cc1c[nH]c2ccccc12 (configuration not stated) | . | 6.8 | . | . | . | . | .
SMILES | B2AR ag | ABHD5-PLIN5 inh | MC4R antag cAMP | PfG6PD inh | MC4R ag barr | ABHD5-PLIN5 conf | HNF4 split-luc
CN(CC(=O)Nc1ccccc1Br)C(=O)CNC(=O)c1ccco1 | -6.0 | 7.0 | 5.0 | -4.8 | 0.2 | . | .
COc1ccc(/C=C/C(=O)c2ccncc2)c2ccccc12 | 17.5 | 56.2* | 3.8 | 35.6 | -1.6 | 83.8* | 79.0*
COc1cccc(C(=O)Oc2ccccc2/C=C\C(=O)c2cc3ccccc3o2)c1 | 10.6 | 83.4* | 4.1 | 18.3 | 3.9 | 98.6* | 101.5*
Cc1cccc(NC(=O)CSc2nnc(-c3ccco3)c(-c3ccco3)n2)c1 | -11.0 | 25.7* | -3.5 | 27.2 | -0.3 | 90.3* | 66.8*
O=C(CCC(=O)Nc1ccc(Br)cc1)N/N=C/c1ccccc1F | 19.2 | 6.5 | 20.3 | 15.8 | 2.6 | . | .
O=C(/C=C/c1cccnc1)/C=C/c1cccnc1 | 67.5* | 94.9* | 0.9 | 37.8 | -3.0 | 102.2* | 108.0*
O=C(Oc1ccccc1/C=C\C(=O)c1cc2ccccc2o1)c1cccc(F)c1 | 24.5 | 32.4* | -0.8 | -0.7 | -1.2 | 98.8* | 94.6*
CCCCCc1c2c(cc(O)c1C(=O)O)OC(=O)c1cc(C(=O)CCCC)c(OC)cc1O2 | 7.0 | 1.2 | 19.1 | -28.0 | 7.0 | . | .
O=[N+]([O-])c1ccc(S(=O)Cc2ccccc2)c([N+](=O)[O-])c1 (configuration not stated) | 49.3* | 95.1* | 26.8 | 58.1 | -3.7 | 100.5* | 109.8*
O=C1C=C(N2CCN(C3=CC(=O)CCC3)CC2)CCC1 | -4.2 | 47.7* | -5.1 | 6.2 | -1.1 | 9.5 | 19.5*
CCN(CC)C(=O)[C@H]1CC(CC(=O)NCc2ccc(OC)c(OC)c2)C(=O)N2CCc3c([nH]c4ccc(OC)cc34)[C@]12C (some centres not stated) | 1.8 | -7.5 | -3.0 | 8.3 | -0.6 | . | .
O=C1NC(=O)/C(=C\c2ccc(N3CCOCC3)o2)N1 | -5.3 | 68.0* | -7.3 | -6.6 | 4.5 | 41.7* | 93.9*
CCCN(CC1CC1)C(=S)NC(=O)c1cc(Br)ccc1Cl | 14.3 | 24.3* | -1.5 | -5.1 | 0.4 | 2.2 | -7.4
CSc1nc(C)cc(Oc2ccccc2)n1 | -1.1 | 4.2 | -1.6 | 0.4 | -0.1 | . | .
CC(OC(=O)C1CC(=O)N(Cc2ccco2)C1)C(=O)Nc1ccccc1[N+](=O)[O-] (configuration not stated) | -4.1 | 0.7 | 0.9 | 4.5 | -1.3 | . | .
CCOCCCn1c(=NC(=O)c2ccco2)c(C(=O)OCC)cc2c(=O)n3cccc(C)c3nc21 | -5.6 | 27.1* | 4.6 | 4.6 | -2.4 | 19.2 | 30.1*
COc1cccc(-c2cnc3c(NC(C)=O)cc(-c4cccc(C(=O)NCCN(C)C)c4)cn23)c1 | . | -1.1 | -5.4 | . | 0.7 | . | .
COc1ccc(C)cc1NC(=O)CN1CCCN(S(=O)(=O)c2ccc(Br)cc2)CC1 | -8.9 | 8.5 | 2.6 | 21.6 | 0.1 | . | .

Compound activity: PubChem BioAssay, several laboratories
